Reference: ChEMBL document CHEMBL1135534, “Synthesis, cytotoxicity, and antiplasmodial and antitrypanosomal activity of new neocryptolepine derivatives” (J Med Chem, 2002)
pIC50: −log10 of the molar value. Active and inactive are the calls of the source. The calls are words filed in the database; no cut-off is given here.

Experiments:
[1] = test system: Plasmodium falciparum; test: Antiplasmodial activity against chloroquine-sensitive Plasmodium falciparum Ghana; type: functional, organism-based
How it was run: (§1)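 Asexual P. falciparum cultures at 1% parasitaemia and 2% haematocrit (W2 for line 1, Ghana for line 2) exposed to 2-fold serial dilutions of the HCl salt for 48 h at 37 °C under 93% N2/4% CO2/3% O2. Plates frozen at -20 °C to lyse cells. Parasite LDH read-out: APAD reduction coupled to NBT formazan at 650 nm. IC50 in triplicate, mean ± SD.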

[2] = test system: Trypanosoma brucei; test: Antitrypanosomal activity against Trypanosoma brucei.; type: functional, organism-based
How it was run: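 Bloodstream-form trypomastigotes grown in HMI-9 medium; 10 000 parasites per well exposed to a range of compound concentrations for 4 days. Multiplication read colorimetrically at 490 nm after MTT addition. Test compounds as hydrochloride salts; IC50 determined in triplicate (mean ± SD).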

[3] = test system: Nucleic Acid; test: (§2) Inhibition of DNA interaction using DNA Methyl Green Assay.; type: functional
How it was run: (§3)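 DNA–methyl green complex stirred 24 h at 37 °C in 0.05 M Tris-HCl pH 7.5 with 7.5 mM MgSO4. Compound dried in wells under vacuum, then complex solution added. Absorbance at 620 nm compared between start and 24 h. IC50 taken as the concentration giving 50% absorbance decrease (50% dye displacement).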

[4] = test system: MRC5; test: Cytotoxicity against human diploid embryonic lung cell line MRC-5 using MTT assay; type: functional, cell-based
How it was run: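 Cells seeded at 5000 per well and washed after 24 h. 2-fold drug dilutions added in RPMI + 5% FCS, final DMSO below 0.5%. Incubated 7 days at 37 °C, 5% CO2/95% air. MTT read-out at 540 nm as percent reduction versus untreated controls. IC50 in triplicate (mean ± SD).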

[5] = Inhibition of beta-hematin formation; active
[6] = test system: Plasmodium falciparum; test: Antiplasmodial activity against chloroquine-resistant Plasmodium falciparum W2; type: functional, organism-based; how it was run: as §1
[7] = test system: Trypanosoma cruzi; test: Antitrypanosomal activity against Trypanosoma cruzi; type: functional, organism-based
How it was run: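 Primary mouse peritoneal macrophages seeded at 30 000 per well; after 24 h, about 10 000 trypomastigotes added per well with 2-fold drug dilutions. Incubated 4 days at 37 °C in 5% CO2/95% air. Cells MeOH-fixed and Giemsa-stained. Percent reduction of total parasite load (free trypomastigotes plus intracellular amastigotes) versus untreated cultures scored microscopically. IC50 in triplicate (mean ± SD).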

[8] = test system: Nucleic Acid; test: as §2; type: nucleic-acid assay; how it was run: as §3
[9] = molecular target: T1, Histidine-rich protein PFHRP-II (Plasmodium falciparum) (UniProt P05227); test: Inhibition of beta-hematin formation; no inhibition; type: functional
T1 sequence (whole entry): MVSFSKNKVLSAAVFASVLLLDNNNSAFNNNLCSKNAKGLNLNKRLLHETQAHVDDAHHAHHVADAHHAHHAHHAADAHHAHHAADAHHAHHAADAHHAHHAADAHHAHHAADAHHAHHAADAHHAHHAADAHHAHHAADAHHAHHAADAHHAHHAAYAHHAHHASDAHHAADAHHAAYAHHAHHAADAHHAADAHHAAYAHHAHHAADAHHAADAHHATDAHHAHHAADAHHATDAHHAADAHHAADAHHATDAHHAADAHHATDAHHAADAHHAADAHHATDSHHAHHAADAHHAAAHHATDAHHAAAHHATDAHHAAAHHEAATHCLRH
How it was run: (§4)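 Hematin solutions received compound at 3 equiv relative to hemin before acidification. Incubated 40 min at 60 °C, then cooled and filtered; precipitate washed with water and dried. β-Hematin detected by FT-IR bands at 1660 and 1207 cm-1. Hemin without compound served as the formation control. Result is a qualitative yes/no call.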

[10] = molecular target: T1, Histidine-rich protein PFHRP-II (Plasmodium falciparum); test: Inhibition of beta-hematin formation; active; type: functional; how it was run: as §4
[11] = test system: Nucleic Acid; test: as §2; type: nucleic-acid assay; conditions: concentration not given here; how it was run: as §3

SMILES	pIC50 [1]	pIC50 [2]	pIC50 [3]	pIC50 [4]	inhibition [5]	pIC50 [6]	pIC50 [7]	pIC50 [8]	inhibition [9]	inhibition [10]	inhibition [11] [%]
Clc1cc(Cl)c2[nH]c3nc4ccccc4c-3cc2c1	< 4.49	< 4.49	< 3.00	< 4.49	Active	< 4.49					
COc1ccc2c(c1)cc1c3cc(C#N)ccc3nc-1n2C	4.55	6.00		< 4.49		4.77	6.00	< 3.30	No inhibition		
Cn1c2nc3ccc(C#N)cc3c-2cc2cc(C(F)(F)F)ccc21	4.85	< 4.49		< 4.49		5.17	< 4.49	< 3.70			
Cn1c2nc3ccccc3c-2cc2cc(Cl)ccc21	4.68	5.89		4.78	Active	5.30	4.92	< 3.30			
CSc1ccc2c(c1)cc1c3ccccc3nc-1n2C	5.40	6.10		5.30	Active	5.43	5.40	< 3.22			
Fc1ccc2[nH]c3nc4ccccc4c-3cc2c1	< 4.49	< 4.49		< 4.49		< 4.49	< 4.49	< 3.00	No inhibition		
COc1cccc2c1cc1c3ccccc3nc-1n2C	4.75	5.89		5.30		4.91	5.40	< 3.00	No inhibition		
Cn1c2nc3ccccc3c-2cc2cc(I)ccc21	4.75	6.00		4.80	Active	5.20	4.74	< 3.40			
COc1ccc2c(c1)cc1c3ccccc3nc-1n2C	5.37	6.52		5.40		5.33	5.77	4.11	No inhibition		
Cn1c2nc3ccc(C#N)cc3c-2cc2ccccc21	< 4.49	< 4.49		< 4.49	Active	< 4.49		< 3.00			
Cn1c2nc3ccccc3c-2cc2c(Br)cccc21	< 4.49	4.78		4.80		< 4.49	4.80	< 3.22	inactive		
Cn1c2nc3ccccc3c-2cc2ccc(Cl)cc21		5.03		4.81			4.77	< 3.15		Active	
Cn1c2nc3ccccc3c-2cc2ccc(C(F)(F)F)cc21		4.78		4.74			< 4.49	< 3.30		Active	
Cn1c2nc3ccccc3c-2cc2c(C(F)(F)F)cccc21	< 4.49	< 4.49		4.80		< 4.49	4.79	< 3.40			
COc1ccc2[nH]c3nc4ccccc4c-3cc2c1	< 4.49	< 4.49		< 4.49		< 4.49		< 3.00		Active	
Cn1c2nc3ccc(C#N)cc3c-2cc2cc(F)ccc21	4.79	5.40		4.96	Active	4.83	< 4.49	< 3.22			
Cn1c2nc3ccccc3c-2cc2ccccc21 [NEOCRYPTOLEPINE]	4.56	5.40		4.96	Active	4.85	5.40	4.03			
Cc1ccc2c(c1)cc1c3ccccc3nc-1n2C	5.57	7.00		6.02		5.64					
Cn1c2nc3ccccc3c-2cc2cc([N+](=O)[O-])ccc21	4.54	6.15		< 4.49		< 4.49		< 3.00			
Cn1c2nc3ccccc3c-2cc2cc(Br)ccc21	5.22	6.00		< 4.49	Active	5.40	< 4.49	< 3.40			
C[n+]1c2ccccc2cc2[n-]c3ccccc3c21 [CRYPTOLEPINE]	5.64	5.52		5.82	Active	5.70		4.18			
Cn1c2nc3ccc(C#N)cc3c-2cc2cc(Cl)ccc21	< 4.49	< 4.49		< 4.49		< 4.49					
Cn1c2nc3ccccc3c-2cc2cc(F)ccc21	4.71	4.84		4.82	Active	5.33	5.22	< 3.30			
Clc1ccc2[nH]c3nc4ccccc4c-3cc2c1	< 4.49	< 4.49		< 4.49	Active	< 4.49	< 4.49	< 3.00			
Cn1c2nc3ccccc3c-2cc2ccc(Br)cc21		4.56		4.73			< 4.49	< 3.22		Active	
Cn1c2nc3ccccc3c-2cc2cc(C#N)ccc21	4.77	5.40		4.80		4.82	4.79	< 3.22			
COc1ccc2cc3c4ccccc4nc-3n(C)c2c1		6.40		5.46			6.00	3.82	No inhibition		37
